In brackets after ≈: the same amount, converted by molar mass.
Legend:
Assay type in all cases: functional
[1] = tested on: Streptococcus pneumoniae; assay: Antimicrobial activity against drug-susceptible Streptococcus pneumoniae 2 after 20 hrs by agar dilution method; details: Streptococcus pneumoniae, 20 h; read-out: MIC
Procedure, shortened: (§1)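 Streptococci, H. influenzae and M. catarrhalis were precultured on blood agar plates. Suspensions of about 10⁶ CFU/ml were inoculated onto sensitivity disk agar supplemented with 5% horse blood and incubated at 37 °C for 20 h. MIC was read as the lowest drug concentration with no visible growth.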

[2] = tested on: Staphylococcus aureus; assay: Antimicrobial activity against drug-susceptible Staphylococcus aureus 2 after 20 hrs by agar dilution method; details: Staphylococcus aureus, 20 h; read-out: MIC
Procedure, shortened: (§2)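 Agar dilution MIC. S. aureus seed culture was grown in sensitivity test broth. Cell suspension (about 10⁶ CFU/ml) was inoculated onto sensitivity disk agar with 5% horse blood and incubated at 37 °C for 20 h. MIC was the lowest drug concentration that prevented visible growth.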

[3] = tested on: Streptococcus pneumoniae; assay: Antimicrobial activity against Streptococcus pneumoniae 9 expressing mefA after 20 hrs by agar dilution method; details: Streptococcus pneumoniae, 20 h; read-out: MIC; procedure, shortened: as §1
[4] = tested on: Moraxella catarrhalis; assay: Antimicrobial activity against drug-susceptible Moraxella catarrhalis 1 after 20 hrs by agar dilution method; details: Moraxella catarrhalis, 20 h; read-out: MIC; procedure, shortened: as §1
[5] = tested on: Staphylococcus aureus; assay: Antimicrobial activity against Staphylococcus aureus 5 expressing inducible ermB after 20 hrs by agar dilution method; details: Staphylococcus aureus, 20 h; read-out: MIC; procedure, shortened: as §2
[6] = tested on: Staphylococcus aureus; assay: Antimicrobial activity against drug-susceptible Staphylococcus aureus 3 after 20 hrs by agar dilution method; details: Staphylococcus aureus, 20 h; read-out: MIC; procedure, shortened: as §2
[7] = tested on: Staphylococcus aureus; assay: Antimicrobial activity against Staphylococcus aureus 6 expressing inducible ermB after 20 hrs by agar dilution method; procedure, shortened: as §2
[8] = tested on: Streptococcus pyogenes; assay: Antimicrobial activity against Streptococcus pyogenes 2 constitutively expressing ermB after 20 hrs by agar dilution method; procedure, shortened: as §1
[9] = tested on: Haemophilus influenzae; assay: Antimicrobial activity against drug-susceptible Haemophilus influenzae 2 after 20 hrs by agar dilution method; details: Haemophilus influenzae, 20 h; read-out: MIC; procedure, shortened: as §1
[10] = tested on: Streptococcus pneumoniae; assay: Antimicrobial activity against Streptococcus pneumoniae 5 constitutively expressing ermB/mefA after 20 hrs by agar dilution method; details: Streptococcus pneumoniae, 20 h; read-out: MIC; procedure, shortened: as §1
[11] = tested on: Streptococcus pneumoniae; assay: Antimicrobial activity against Streptococcus pneumoniae 8 expressing inducible ermB after 20 hrs by agar dilution method; details: Streptococcus pneumoniae, 20 h; read-out: MIC; procedure, shortened: as §1
[12] = tested on: Haemophilus influenzae; assay: Antimicrobial activity against drug-susceptible Haemophilus influenzae 3 after 20 hrs by agar dilution method; details: Haemophilus influenzae, 20 h; read-out: MIC; procedure, shortened: as §1
[13] = tested on: Haemophilus influenzae; assay: Antimicrobial activity against drug-susceptible Haemophilus influenzae 1 after 20 hrs by agar dilution method; details: Haemophilus influenzae, 20 h; read-out: MIC; procedure, shortened: as §1
[14] = tested on: Haemophilus influenzae; assay: Antimicrobial activity against drug-susceptible Haemophilus influenzae 4 after 20 hrs by agar dilution method; details: Haemophilus influenzae, 20 h; read-out: MIC; procedure, shortened: as §1
[15] = tested on: Streptococcus pyogenes; assay: Antimicrobial activity against Streptococcus pyogenes 3 expressing mefA after 20 hrs by agar dilution method; details: Streptococcus pyogenes, 20 h; read-out: MIC; procedure, shortened: as §1
[16] = tested on: Streptococcus pneumoniae; assay: Antimicrobial activity against Streptococcus pneumoniae 6 constitutively expressing ermB after 20 hrs by agar dilution method; details: Streptococcus pneumoniae, 20 h; read-out: MIC; procedure, shortened: as §1
[17] = tested on: Staphylococcus aureus; assay: Antimicrobial activity against drug-susceptible Staphylococcus aureus 209P JC-1 after 20 hrs by agar dilution method; details: Staphylococcus aureus, 209P, 20 h; read-out: MIC; procedure, shortened: as §2
[18] = tested on: Streptococcus pneumoniae; assay: Antimicrobial activity against Streptococcus pneumoniae 7 expressing inducible ermB after 20 hrs by agar dilution method; details: Streptococcus pneumoniae, 20 h; read-out: MIC; procedure, shortened: as §1
[19] = tested on: Moraxella catarrhalis; assay: Antimicrobial activity against drug-susceptible Moraxella catarrhalis 2 after 20 hrs by agar dilution method; details: Moraxella catarrhalis, 20 h; read-out: MIC; procedure, shortened: as §1
[20] = tested on: Staphylococcus aureus; assay: Antimicrobial activity against Staphylococcus aureus 4 constitutively expressing ermA after 20 hrs by agar dilution method; procedure, shortened: as §2
[21] = tested on: Streptococcus pneumoniae; assay: Antimicrobial activity against drug-susceptible Streptococcus pneumoniae DP1 Type1 after 20 hrs by agar dilution method; details: Streptococcus pneumoniae, 20 h; read-out: MIC; procedure, shortened: as §1
[22] = tested on: Streptococcus pyogenes; assay: Antimicrobial activity against drug-susceptible Streptococcus pyogenes 1 after 20 hrs by agar dilution method; details: Streptococcus pyogenes, 20 h; read-out: MIC; procedure, shortened: as §1
[23] = tested on: Streptococcus pneumoniae; assay: Antimicrobial activity against Streptococcus pneumoniae 10 expressing mefA after 20 hrs by agar dilution method; details: Streptococcus pneumoniae, 20 h; read-out: MIC; procedure, shortened: as §1

MIC [1]	MIC [2]	MIC [3]	MIC [4]	MIC [5]	MIC [6]	MIC [7]	MIC [8]	MIC [9]	MIC [10]	MIC [11]	MIC [12]	MIC [13]	MIC [14]	MIC [15]	MIC [17]	MIC [18]	MIC [19]	MIC [20]	MIC [21]	Structure (SMILES)	other results
0.13 µg/mL (≈ 0.133 µM)	0.5 µg/mL (≈ 0.511 µM)	0.06 µg/mL (≈ 0.0613 µM)	0.13 µg/mL (≈ 0.133 µM)	0.5 µg/mL (≈ 0.511 µM)	0.25 µg/mL (≈ 0.255 µM)	0.5 µg/mL (≈ 0.511 µM)	> 128 µg/mL	1 µg/mL (≈ 1.02 µM)	128 µg/mL (≈ 131 µM)	8 µg/mL (≈ 8.17 µM)	4 µg/mL (≈ 4.08 µM)	32 µg/mL (≈ 32.7 µM)	8 µg/mL (≈ 8.17 µM)	0.13 µg/mL (≈ 0.133 µM)	0.13 µg/mL (≈ 0.133 µM)	8 µg/mL (≈ 8.17 µM)	0.25 µg/mL (≈ 0.255 µM)	> 128 µg/mL	0.06 µg/mL (≈ 0.0613 µM)	CCOC(=O)[C@H]1[C@H](C)O[C@@H](O[C@H]2[C@H](N(C)C)[C@@H](O)[C@H](O[C@H]3[C@@H](CC=O)C[C@@H](C)[C@@H](O)CN(CCCCc4ccccc4)CC[C@@H](C)OC(=O)C[C@@H](OC(=O)CC)[C@@H]3OC)O[C@@H]2C)C[C@@]1(C)OC(C)=O	MIC [16]: > 128 µg/mL; MIC [22]: 0.06 µg/mL (≈ 0.0613 µM); MIC [23]: 0.06 µg/mL (≈ 0.0613 µM)
0.25 µg/mL (≈ 0.248 µM)	1 µg/mL (≈ 0.993 µM)	0.5 µg/mL (≈ 0.496 µM)	0.25 µg/mL (≈ 0.248 µM)	0.5 µg/mL (≈ 0.496 µM)	0.5 µg/mL (≈ 0.496 µM)	1 µg/mL (≈ 0.993 µM)	> 128 µg/mL	2 µg/mL (≈ 1.99 µM)	> 128 µg/mL	32 µg/mL (≈ 31.8 µM)	4 µg/mL (≈ 3.97 µM)	> 128 µg/mL	8 µg/mL (≈ 7.94 µM)	0.25 µg/mL (≈ 0.248 µM)	0.5 µg/mL (≈ 0.496 µM)	8 µg/mL (≈ 7.94 µM)	0.5 µg/mL (≈ 0.496 µM)	> 128 µg/mL	0.25 µg/mL (≈ 0.248 µM)	CCOC(=O)[C@H]1[C@H](C)O[C@@H](O[C@H]2[C@H](N(C)C)[C@@H](O)[C@H](O[C@H]3[C@@H](CC=O)C[C@@H](C)[C@@H](OC(C)=O)CN(CCCCc4ccccc4)CCCOC(=O)C[C@@H](OC(=O)CC)[C@@H]3OC)O[C@@H]2C)C[C@@]1(C)OC(C)=O	MIC [22]: 0.25 µg/mL (≈ 0.248 µM); MIC [23]: 0.25 µg/mL (≈ 0.248 µM)
1 µg/mL (≈ 0.994 µM)	2 µg/mL (≈ 1.99 µM)	1 µg/mL (≈ 0.994 µM)	1 µg/mL (≈ 0.994 µM)	1 µg/mL (≈ 0.994 µM)	1 µg/mL (≈ 0.994 µM)	2 µg/mL (≈ 1.99 µM)	> 128 µg/mL	4 µg/mL (≈ 3.98 µM)	> 128 µg/mL	> 128 µg/mL	16 µg/mL (≈ 15.9 µM)	> 128 µg/mL	16 µg/mL (≈ 15.9 µM)	1 µg/mL (≈ 0.994 µM)	1 µg/mL (≈ 0.994 µM)	> 128 µg/mL	1 µg/mL (≈ 0.994 µM)	> 128 µg/mL	0.5 µg/mL (≈ 0.497 µM)	CCOC(=O)[C@H]1[C@H](C)O[C@@H](O[C@H]2[C@H](N(C)C)[C@@H](O)[C@H](O[C@H]3[C@@H](CC=O)C[C@@H](C)[C@@H](OC(C)=O)CN(CCCCc4ccccc4)CCN(C)C(=O)C[C@@H](OC(=O)CC)[C@@H]3OC)O[C@@H]2C)C[C@@]1(C)OC(C)=O	MIC [16]: > 128 µg/mL; MIC [22]: 0.5 µg/mL (≈ 0.497 µM); MIC [23]: 1 µg/mL (≈ 0.994 µM)
0.25 µg/mL (≈ 0.256 µM)	1 µg/mL (≈ 1.02 µM)	0.13 µg/mL (≈ 0.133 µM)	0.13 µg/mL (≈ 0.133 µM)	0.25 µg/mL (≈ 0.256 µM)	0.5 µg/mL (≈ 0.511 µM)	1 µg/mL (≈ 1.02 µM)	> 128 µg/mL	1 µg/mL (≈ 1.02 µM)	> 128 µg/mL	8 µg/mL (≈ 8.18 µM)	4 µg/mL (≈ 4.09 µM)	16 µg/mL (≈ 16.4 µM)	8 µg/mL (≈ 8.18 µM)	0.25 µg/mL (≈ 0.256 µM)	0.25 µg/mL (≈ 0.256 µM)	8 µg/mL (≈ 8.18 µM)	0.25 µg/mL (≈ 0.256 µM)	> 128 µg/mL	0.13 µg/mL (≈ 0.133 µM)	CCOC(=O)[C@H]1[C@H](C)O[C@@H](O[C@H]2[C@H](N(C)C)[C@@H](O)[C@H](O[C@H]3[C@@H](CC=O)C[C@@H](C)[C@@H](O)CN(CCCCc4ccccc4)CCCCNC(=O)C[C@@H](OC(=O)CC)[C@@H]3OC)O[C@@H]2C)C[C@@]1(C)OC(C)=O	MIC [16]: > 128 µg/mL; MIC [22]: 0.06 µg/mL (≈ 0.0613 µM); MIC [23]: 0.13 µg/mL (≈ 0.133 µM)

From ChEMBL document CHEMBL1151705, “Novel azalides derived from 16-membered macrolides. Part II: Isolation of the linear 9-formylcarboxylic acid and its sequential macrocyclization with an amino alcohol or an azidoamine” (2008)
